Bioassay records deposited in PubChem by several laboratories.
Sampled rows, rich in hits. Any-hit rate of the full collection: about 1.7%.
TPT1 inh – Candida albicans TPT1 enzyme inhibitors, primary screen, biochemical, fluorescence polarization; 300,000 tested, 0.81% active; inhibition, % at 5 µM; recombinant caTPT1, FP RNA substrate dephosphorylation; AID 1962, 2009;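 active = inhibition above the mean of all tested compounds plus 3 SD, set per screening campaign, cut at about 24% in these data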;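 note: plate controls were DMSO alone for no effect and ferristatin control at 100 nM for full effect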
HNF4A DNA FP – change in binding of human HNF4A to DNA, primary screen, biochemical, fluorescence polarization, FITC-DNA; activity change, % at 10 µM; Hepatocyte nuclear factor 4-alpha (Homo sapiens), P41235; AID 1224865, 2016; 1 h; 360,000 tested, 0.3% active; in the data active = activity change above about 30%, passing the limit was not always enough
CSN deneddyl inh – inhibitors of CSN-mediated cullin deneddylation, primary screen, biochemical, fluorescence polarization, uHTS; 360,000 tested, 0.38% active; AID 651999, 2013; inhibition, % at 12.5 µM; Purified CSN, SCF-Nedd8-OG deneddylation; COP9 signalosome complex subunit 5 (Homo sapiens), Q92905;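 active = pattern-corrected inhibition above about 35%, with an unprinted fluorescence ratio check between 0.5 and 1.5, limit read from the data, passing the limit was not always enough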;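 note: 0% = enzyme with substrate and 100% = substrate without enzyme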
Target sequence (Q92905 whole entry, looked up, one chain of several): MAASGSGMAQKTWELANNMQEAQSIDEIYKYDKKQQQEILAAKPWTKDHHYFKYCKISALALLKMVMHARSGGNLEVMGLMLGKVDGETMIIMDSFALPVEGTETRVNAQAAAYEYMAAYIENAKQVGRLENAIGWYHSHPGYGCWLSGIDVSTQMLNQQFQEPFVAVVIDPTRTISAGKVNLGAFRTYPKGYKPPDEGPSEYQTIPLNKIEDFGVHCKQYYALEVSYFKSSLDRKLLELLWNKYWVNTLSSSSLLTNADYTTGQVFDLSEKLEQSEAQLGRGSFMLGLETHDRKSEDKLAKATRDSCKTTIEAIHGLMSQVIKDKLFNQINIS
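assay system = purified human Csn5 enzyme expressed in HEK293T cells | amount = 0.24 nM enzyme | buffer or medium = Tris/NaCl/DTT buffer, pH 7.5 | reagent = 10 nM SCFSkp2-Nedd8OG | compound = one concentration, 12.5 µM, 0.25% DMSO | times = 90 min reaction at room temperature | signal = FP | read-out basis = % inhibition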
IDE act – human IDE activators in live cells, primary screen, fluorescence polarization, HEK cells, FAbeta-B substrate; FAbeta-B cleavage; 0% vehicle, 100% cell-free pure enzyme wells; 340,000 tested, 0.073% active; Insulin-degrading enzyme (Homo sapiens), P14735; activation, % at 5.96 µM;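 active = activation above the mean of all tested compounds plus 3 SD, set per screening campaign, cut at about 17% in these data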
Rpn11 block – Rpn11 (PSMD14) deubiquitinase inhibitors, primary screen, biochemical, fluorescence polarization, uHTS | 26S proteasome non-ATPase regulatory subunit 14 (Homo sapiens), O00487 | human 26S proteasome, Ub4-pepOG fluorescence polarization; 20S core pre-blocked with epoxomicin | calls only at 20 µM | 360,000 tested, 0.59% active;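 active = inhibition at 20 µM, scaled to each plate's controls, above about 33%, limit read from the data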
Target sequence (O00487 whole entry, looked up): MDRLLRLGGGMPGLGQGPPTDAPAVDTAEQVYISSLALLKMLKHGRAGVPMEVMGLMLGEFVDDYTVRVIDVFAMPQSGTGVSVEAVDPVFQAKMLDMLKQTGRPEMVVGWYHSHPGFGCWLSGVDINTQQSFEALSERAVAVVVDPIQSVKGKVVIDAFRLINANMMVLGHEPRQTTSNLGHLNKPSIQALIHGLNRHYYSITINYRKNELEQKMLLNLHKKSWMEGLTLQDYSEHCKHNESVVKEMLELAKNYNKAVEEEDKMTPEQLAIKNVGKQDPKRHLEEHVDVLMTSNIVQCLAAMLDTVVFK
IDE cell inh – human IDE inhibitors in live cells, primary screen, fluorescence polarization, HEK cells, FAbetaB substrate; Insulin-degrading enzyme (Homo sapiens), P14735; FAbetaB cleavage; inhibition, % at 5.59 µM; 320,000 tested, 0.41% active;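 active = percent inhibition above the average of all tested compounds plus 3 SD, set per screening campaign, cut at about 16% in these data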;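 note: IDE supplied by intact live HEK cells; FP after avidin binding of uncleaved biotin substrate so inhibition keeps polarization high; 0% = DMSO wells and 100% = 60 µM reference IDE inhibitor Ii1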
TPT1 inh confirm – Candida albicans TPT1 inhibitors, confirmation, biochemical, fluorescence polarization, triplicate | shares compounds with TPT1 inh | recombinant caTPT1, RNase T1 coupled | inhibition, % at 5 µM | 2,400 tested, 74% active;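 active = inhibition above the primary screen limit, the mean inhibition of all tested compounds plus 3 SD, cut at about 25% in these data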
RNase T1 counter – RNase T1 inhibitors, counter-screen for TPT1 inhibitor project, biochemical, fluorescence polarization | 2,400 tested, 83% active | AID 2153, 2009 | inhibition, % at 5 µM | RNase T1 cleavage, 1536-well | shares compounds with TPT1 inh;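 active = inhibition above the solvent-only control well mean plus 3 SD, limit set per screening run, cut at about 23% in these data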;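 note: plate controls were DMSO wells with enzyme for no effect and wells without RNase T1 for full effect; inhibitors block cleavage so intact labeled substrate keeps polarization high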
Numbers without * were called inactive.

What do the screens show for `CCNc1ccc2noc3c2c1C(=O)c1ccccc1-3`?
TPT1 inh: -37; HNF4A DNA FP: -89; CSN deneddyl inh: -72; IDE act: 17; Rpn11 block: inactive; IDE cell inh: -6

How did Nc1c(C(=O)Nc2ccc(F)cc2)sc2nc(-c3ccco3)ccc12 do in these assays?
TPT1 inh: 28*; HNF4A DNA FP: 14; CSN deneddyl inh: 20; IDE act: -9; Rpn11 block: inactive; IDE cell inh: -1; TPT1 inh confirm: 25*; RNase T1 counter: 33*

What do the screens show for `CCc1ccc2nc(SCC(=O)N3CC(=O)Nc4ccccc43)c(C#N)cc2c1`?
TPT1 inh: 23; HNF4A DNA FP: 1; CSN deneddyl inh: 3; IDE act: 1; Rpn11 block: inactive; IDE cell inh: 2

Results for COc1ccc(C(=O)Cn2nnc(-c3ccccc3NC(=O)C3CCCCC3)n2)cc1 ?
TPT1 inh: 30*; HNF4A DNA FP: 8; CSN deneddyl inh: 7; IDE act: 7; Rpn11 block: inactive; IDE cell inh: 3; TPT1 inh confirm: 43*; RNase T1 counter: 54*

How did OC1CCCN(CC(O)COC(c2ccccc2)c2ccccc2)C1 (configuration not stated) do in these assays?
TPT1 inh: 29*; HNF4A DNA FP: -1; CSN deneddyl inh: 3; IDE act: -3; Rpn11 block: inactive; IDE cell inh: 5; TPT1 inh confirm: 1; RNase T1 counter: 2

How did COc1cccc(OC)c1C(=O)Nc1ccc2c(c1)CCCN2S(=O)(=O)c1ccc(C)cc1 do in these assays?
TPT1 inh: 3; HNF4A DNA FP: -2; CSN deneddyl inh: -1; IDE act: 4; Rpn11 block: inactive; IDE cell inh: 1

Results for COc1cc(/C=C2/SC(=S)N(Cc3ccccc3)C2=O)cc(Cl)c1O ?
TPT1 inh: 37*; HNF4A DNA FP: 103; CSN deneddyl inh: 94; IDE act: -118; IDE cell inh: 86*; TPT1 inh confirm: 4; RNase T1 counter: 22*

What do the screens show for `CCc1nc2c(OCc3ccccc3)cccn2c1N(C)C(=O)Nc1ccccc1OC`?
HNF4A DNA FP: 1; CSN deneddyl inh: 3; Rpn11 block: inactive

What do the screens show for `COc1ccc(O)c(C(=O)c2cc(C#N)c(=O)n(Cc3ccccc3)c2)c1`?
TPT1 inh: 4; HNF4A DNA FP: 0; CSN deneddyl inh: -10; IDE act: -2; Rpn11 block: inactive; IDE cell inh: 0

Results for O=[N+]([O-])c1ccc(N2CCN(Cc3ccccc3)CC2)s1 ?
TPT1 inh: 31*; HNF4A DNA FP: 28; CSN deneddyl inh: 11; IDE act: 1; Rpn11 block: inactive; IDE cell inh: -2; TPT1 inh confirm: 38*; RNase T1 counter: 50*

How did Cn1cccc1/C=C1\SC(=S)N(Nc2ccccc2)C1=O do in these assays?
TPT1 inh: 42*; HNF4A DNA FP: 58*; CSN deneddyl inh: 34; IDE act: -7; IDE cell inh: 3; TPT1 inh confirm: 72*; RNase T1 counter: 87*

What do the screens show for `COc1ccc(N/C=C\C(=O)c2ccc3c(c2)OCO3)cc1`?
TPT1 inh: 3; HNF4A DNA FP: 10; CSN deneddyl inh: -1; IDE act: 2; Rpn11 block: inactive; IDE cell inh: 3

What do the screens show for `COc1cc(OC)c(OC)cc1/C=C1\CC(C)C/C(=C\c2cc(OC)c(OC)cc2OC)C1=O` (configuration not stated)?
TPT1 inh: 74*; HNF4A DNA FP: 58*; CSN deneddyl inh: 31; IDE act: -4; IDE cell inh: 10; TPT1 inh confirm: 87*; RNase T1 counter: 95*

How did Cc1cc(C)n(-c2nc3ccccc3s2)n1 do in these assays?
TPT1 inh: -1; HNF4A DNA FP: -2; CSN deneddyl inh: -4; IDE act: -1; Rpn11 block: inactive; IDE cell inh: -1

How did C=CCOC(=O)C1=C[C@H](c2csc3ccccc23)C[C@H](OCCCCO)O1 do in these assays?
TPT1 inh: 0; HNF4A DNA FP: -1; CSN deneddyl inh: 1; IDE act: 3; Rpn11 block: inactive; IDE cell inh: -3

How did CCN1CCc2c(sc(NC(=S)NC(=O)c3ccco3)c2C(N)=O)C1 do in these assays?
TPT1 inh: 33*; HNF4A DNA FP: 12; CSN deneddyl inh: 9; Rpn11 block: inactive; IDE cell inh: 5; TPT1 inh confirm: 32*; RNase T1 counter: 42*

What do the screens show for `CCOC(=O)c1sc2cc([N+](=O)[O-])cc(SCC(=O)OC)c2c1N`?
TPT1 inh: 29*; HNF4A DNA FP: 14; CSN deneddyl inh: 15; IDE act: -9; Rpn11 block: inactive; IDE cell inh: 10; TPT1 inh confirm: 35*; RNase T1 counter: 49*

What do the screens show for `Cc1ccc(C(=O)C(C)OC(=O)c2cc3cc([N+](=O)[O-])ccc3oc2=O)cc1` (configuration not stated)?
TPT1 inh: -3; HNF4A DNA FP: -2; CSN deneddyl inh: 2; IDE act: 2; Rpn11 block: inactive; IDE cell inh: -2

How did O=C1/C(=C\c2cccs2)Sc2ccc3ccccc3c21 do in these assays?
TPT1 inh: 80*; HNF4A DNA FP: 20; CSN deneddyl inh: 16; IDE act: 0; Rpn11 block: inactive; IDE cell inh: -1; TPT1 inh confirm: 84*; RNase T1 counter: 96*

Results for O=[N+]([O-])c1ccc(N/N=C\c2ccccc2OCc2ccccc2)cc1 ?
TPT1 inh: 85*; HNF4A DNA FP: 27; CSN deneddyl inh: 16; IDE act: 4; Rpn11 block: inactive; IDE cell inh: -4; TPT1 inh confirm: 101*; RNase T1 counter: 108*

What do the screens show for `CSc1cccc(NC(=O)NCc2cccc(CNC(=O)Nc3cccc(SC)c3)c2)c1`?
TPT1 inh: 51*; HNF4A DNA FP: 1; CSN deneddyl inh: 4; IDE act: 1; Rpn11 block: inactive; IDE cell inh: 5; TPT1 inh confirm: 4; RNase T1 counter: 6
